Results as given in ChEMBL document CHEMBL1129511 (J Med Chem, 1996).
pIC50: −log10 of the molar value.

Tests used:
Bacteria [1] = assay: Catalytic rate constant for bacterial Carboxypeptidase
Procedure, shortened: (§1)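 CPG2 kinetics adapted from the methotrexate CPG2 method. Prodrug and drug spectra were scanned from 200 to 350 nm, and the wavelength of maximal absorbance difference from glutamate release was chosen. Initial rates of prodrug conversion were measured at 1-100 µM prodrug with 0.05-1 Unit CPG2 to give Km and Vmax. kcat was Vmax divided by the amount of CPG2.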

LoVo = assay: Inhibitory concentration was evaluated against colorectal tumar cell line LoVo; type: functional, cell-based; conditions: Homo sapiens
Procedure, shortened: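 Cells were exposed to compound in microtitre plates for 1 h, washed, then grown a further 3 days at 37 °C. They were fixed with TCA, and adherent cellular protein was measured by SRB staining. IC50 is the concentration giving 50% growth inhibition.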

[2] = Half life period was reported; type: ADME
Bacteria [3] = assay: Michaelis-Menten constant for bacterial Carboxypeptidase; procedure, shortened: as §1

Row | SMILES | k cat (Bacteria [1]) [s⁻¹] | pIC50 (LoVo) | half-life [2] [min] | Km (Bacteria [3]) [µM]
1 | O=C(O)CC[C@H](NC(=O)c1ccc(N(CCCl)CCCl)cc1)C(=O)O | 700 | < 3.30 | 660 | 3.4
2 | O=C(O)CC[C@H](NC(=O)Oc1ccc(N(CCCl)CCCl)cc1)C(=O)O | 49 | 3.70 | 31 | 1
3 | O=C(O)CC[C@H](NC(=O)Cc1ccc(N(CCCl)CCCl)cc1)C(=O)O | 15 | < 3.30 | 33 | 16
4 | CS(=O)(=O)OCCN(CCCl)c1ccc(C(=O)N[C@@H](CCC(=O)O)C(=O)O)cc1 | 583 | < 3.30 | 46 | 3.4
5 | O=C(O)CC[C@H](NC(=O)Sc1ccc(N(CCCl)CCCl)cc1)C(=O)O | 4 | 4.00 | 32.2 | 50
6 | CS(=O)(=O)OCCN(CCCl)c1ccc(C(=O)O)cc1 | – | 4.10 | – | –
7 | O=C(O)CC[C@H](NC(=O)Nc1ccc(N(CCCl)CCCl)cc1)C(=O)O | 7.5 | 3.70 | 16.9 | 3
